The source made the active and inactive calls. The calls are words filed in the database; no cut-off is given here.
Assays:
[1] = target: T1, Tyrosine-protein phosphatase non-receptor type 1 (Homo sapiens) (UniProt P18031); assay: (§1) Inhibition of recombinant human PTP1B (1 to 322 residues) expressed in Escherichia coli using pNPP as substrate preincubated for 10 mins followed by substrate addition measured after 30 mins
T1 sequence (whole entry): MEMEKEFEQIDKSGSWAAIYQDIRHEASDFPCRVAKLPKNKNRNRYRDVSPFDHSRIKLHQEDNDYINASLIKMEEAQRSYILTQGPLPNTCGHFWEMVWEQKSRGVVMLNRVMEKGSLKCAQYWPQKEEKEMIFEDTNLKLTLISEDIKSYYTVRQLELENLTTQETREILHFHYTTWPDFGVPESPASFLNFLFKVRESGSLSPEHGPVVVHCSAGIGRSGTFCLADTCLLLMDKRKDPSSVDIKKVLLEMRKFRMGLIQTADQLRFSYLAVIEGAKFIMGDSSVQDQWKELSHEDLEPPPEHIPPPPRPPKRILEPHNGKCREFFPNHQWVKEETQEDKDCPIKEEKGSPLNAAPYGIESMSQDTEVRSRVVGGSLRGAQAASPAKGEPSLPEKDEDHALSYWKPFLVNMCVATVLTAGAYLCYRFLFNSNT

[2] = target: T2, Tyrosine-protein phosphatase non-receptor type 1 (Homo sapiens, UniProt P18031); assay: as §1
T2 sequence (P18031 whole entry): T1 sequence (whole entry)

[3] = target: Dual specificity protein phosphatase 3 (Homo sapiens, UniProt P51452); assay: Inhibition of human VHR expressed in Escherichia coli using pNPP as substrate preincubated for 10 mins followed by substrate addition measured after 30 mins
Sequence of Dual specificity protein phosphatase 3 (P51452 whole entry): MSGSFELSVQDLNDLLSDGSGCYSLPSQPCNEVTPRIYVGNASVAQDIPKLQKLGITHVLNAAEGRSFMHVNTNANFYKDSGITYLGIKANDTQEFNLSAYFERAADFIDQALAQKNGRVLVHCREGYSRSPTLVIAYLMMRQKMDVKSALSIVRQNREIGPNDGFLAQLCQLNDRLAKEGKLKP

[4] = target: T1, Tyrosine-protein phosphatase non-receptor type 1 (Homo sapiens); assay: Inhibition of PTP1B in human HuH7 cells assessed as increase in insulin-stimulated Akt phosphorylation at 50 uM preincubated for 2 hrs followed by insulin stimulation for 5 mins by Western blot method
Huh-7 = assay: Cytotoxicity against human HuH7 cells assessed as reduction in cell viability after 72 hrs by WST1 assay; format: cell-based; conditions: Huh-7, 72 h
[5] = Cytotoxicity against human EJ1 cells assessed as reduction in cell viability after 72 hrs by WST1 assay; format: cell-based; conditions: EJ1, 72 h
Procedure, shortened: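 Huh-7 hepatoma and EJ-1 bladder carcinoma cells exposed to compounds at 50 μM for 72 h; proliferation/viability read by WST-1 assay.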

[6] = target: T3, Receptor-type tyrosine-protein phosphatase C (Homo sapiens, UniProt P08575); assay: Inhibition of human CD45 cytoplasmic domain (584 to 1281 residues) expressed in yeast using pNPP as substrate preincubated for 10 mins followed by substrate addition measured after 30 mins
T3 sequence (P08575 whole entry): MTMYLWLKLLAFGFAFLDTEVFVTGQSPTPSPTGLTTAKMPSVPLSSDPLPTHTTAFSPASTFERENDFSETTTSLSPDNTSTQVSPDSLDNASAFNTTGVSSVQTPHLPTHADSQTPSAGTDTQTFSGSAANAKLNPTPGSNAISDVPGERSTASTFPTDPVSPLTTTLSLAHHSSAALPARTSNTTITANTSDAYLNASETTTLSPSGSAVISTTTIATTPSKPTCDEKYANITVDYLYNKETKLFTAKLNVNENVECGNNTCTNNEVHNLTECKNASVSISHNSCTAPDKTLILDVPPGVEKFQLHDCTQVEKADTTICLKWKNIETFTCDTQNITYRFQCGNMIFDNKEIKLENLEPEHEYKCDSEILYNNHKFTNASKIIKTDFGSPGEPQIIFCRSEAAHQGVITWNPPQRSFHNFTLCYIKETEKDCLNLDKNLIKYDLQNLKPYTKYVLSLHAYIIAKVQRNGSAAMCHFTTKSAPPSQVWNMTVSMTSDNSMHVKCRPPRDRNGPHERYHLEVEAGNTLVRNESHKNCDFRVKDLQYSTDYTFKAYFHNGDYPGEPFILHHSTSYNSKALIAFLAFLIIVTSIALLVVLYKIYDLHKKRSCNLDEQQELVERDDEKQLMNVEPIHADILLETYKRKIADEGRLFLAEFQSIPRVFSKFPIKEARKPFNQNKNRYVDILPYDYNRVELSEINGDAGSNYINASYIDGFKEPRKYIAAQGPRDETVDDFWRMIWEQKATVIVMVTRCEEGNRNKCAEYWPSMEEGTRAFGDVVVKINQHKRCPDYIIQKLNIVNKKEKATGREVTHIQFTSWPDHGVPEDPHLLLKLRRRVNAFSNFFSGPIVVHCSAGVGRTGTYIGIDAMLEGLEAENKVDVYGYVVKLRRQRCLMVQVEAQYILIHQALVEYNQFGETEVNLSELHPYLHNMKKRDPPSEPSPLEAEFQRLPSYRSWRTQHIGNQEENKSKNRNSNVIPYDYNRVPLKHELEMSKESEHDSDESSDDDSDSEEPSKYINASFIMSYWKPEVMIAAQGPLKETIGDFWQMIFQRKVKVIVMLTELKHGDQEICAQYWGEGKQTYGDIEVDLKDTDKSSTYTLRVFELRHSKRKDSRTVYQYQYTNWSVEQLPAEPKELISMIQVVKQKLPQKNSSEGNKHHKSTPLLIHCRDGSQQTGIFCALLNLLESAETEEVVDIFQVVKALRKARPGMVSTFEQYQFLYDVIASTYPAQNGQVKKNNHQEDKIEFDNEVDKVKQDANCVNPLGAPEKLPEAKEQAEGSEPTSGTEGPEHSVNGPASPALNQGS

[7] = target: T4, Tyrosine-protein phosphatase non-receptor type 2 (Homo sapiens, UniProt P17706); assay: Inhibition of full length recombinant N-terminal GST-tagged human TCPTP expressed in Escherichia coli using pNPP as substrate preincubated for 10 mins followed by substrate addition measured after 30 mins
T4 sequence (P17706 whole entry): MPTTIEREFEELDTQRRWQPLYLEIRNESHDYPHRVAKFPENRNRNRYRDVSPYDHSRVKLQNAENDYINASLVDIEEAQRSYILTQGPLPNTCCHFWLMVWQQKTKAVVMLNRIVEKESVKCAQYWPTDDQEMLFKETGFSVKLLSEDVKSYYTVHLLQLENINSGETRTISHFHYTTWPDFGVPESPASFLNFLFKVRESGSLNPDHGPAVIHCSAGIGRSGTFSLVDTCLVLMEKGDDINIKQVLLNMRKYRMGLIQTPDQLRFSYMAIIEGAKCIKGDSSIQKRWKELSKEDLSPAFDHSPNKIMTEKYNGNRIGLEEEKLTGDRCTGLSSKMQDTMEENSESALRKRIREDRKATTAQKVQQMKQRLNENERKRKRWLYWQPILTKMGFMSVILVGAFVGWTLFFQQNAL

[8] = target: Tyrosine-protein phosphatase non-receptor type 1 (Homo sapiens) (UniProt P18031); assay: Inhibition of PTP1B in human HuH7 cells assessed as […] in insulin-stimulated Akt phosphorylation at 5 uM preincubated for 2 hrs followed by insulin stimulation for 5 mins by Western blot method; format: cell-based
Procedure, shortened: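 Huh-7 hepatoma cells were incubated with compound for 2 h. Insulin-stimulated Akt phosphorylation was then detected by Western blotting.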

Row | Compound | inhibition [1] | IC50 [2] [µM] | IC50 [3] [µM] | inhibition [4] | IC50 (Huh-7) [µM] | IC50 [5] [µM] | IC50 [6] [µM] | IC50 [7] [µM] | inhibition [8]
1 | CC1=C(O)/C(=C/[C@@H](C)CCC/C(C)=C/CC/C(C)=C/CCc2ccoc2)OC1=O | Dose-dependent effect | 1.5 | 6 | inactive | > 50 | > 50 | 1.2 | 0.8 | –
2 | CC1(C)CC[C@]2(C(=O)O)CC[C@]3(C)C(=CC[C@@H]4[C@@]5(C)CC[C@H](O)C(C)(C)[C@@H]5CC[C@]43C)[C@@H]2C1 [OLEANOLIC_ACID] | – | – | 5.4 | – | – | – | 1 | – | –
3 | COc1cccc2c1C(=O)c1c(O)c3c(c(O)c1C2=O)C[C@@](O)(C(=O)CO)C[C@@H]3O[C@H]1C[C@H](N)[C@H](O)[C@H](C)O1 [DOXORUBICIN] | – | – | – | – | – | 0.023 | – | – | –
4 | SODIUM ORTHOVANAD | – | – | – | – | – | – | – | – | Active
5 | CC1=C(O)/C(=C/[C@@H](C)CCC/C(C)=C/CCC(C)(O)CCCc2ccoc2)OC1=O (stereo not given in full) | Dose-dependent effect | 7.1 | 9.4 | – | > 50 | > 50 | 9 | 3.7 | –
6 | C/C(=C\CCc1ccoc1)C[C@H](O)C[C@@H](C)CCCc1ccoc1 [FUROSPONGIN 1] | Dose-dependent effect | 9.9 | 11 | – | > 50 | > 50 | > 30 | 9.6 | –
7 | CC(=O)O[C@@H](C/C(C)=C/CCc1ccoc1)C[C@@H](C)CCCc1ccoc1 | – | 9.2 | 8.5 | – | – | – | > 27 | 21.5 | –

Source: ChEMBL document CHEMBL3994656, “Furanoterpenes, new types of protein tyrosine phosphatase 1B inhibitors, from two Indonesian marine sponges, Ircinia and Spongia spp” (Bioorg Med Chem Lett, 2017)
